This note sets out measurements from ChEMBL document CHEMBL3822391, “Synthesis and Biological Evaluation of Vitamin D3 Metabolite 20S,23S-Dihydroxyvitamin D3 and Its 23R Epimer” (J Med Chem, 2016).

Activity calls are given as the source filed them. No cut-off for these calls is given here.

Data set [1] has as its target T1, 25-hydroxyvitamin D-1 alpha hydroxylase, mitochondrial (Mus musculus, UniProt O35084).
T1 sequence (O35084 whole entry): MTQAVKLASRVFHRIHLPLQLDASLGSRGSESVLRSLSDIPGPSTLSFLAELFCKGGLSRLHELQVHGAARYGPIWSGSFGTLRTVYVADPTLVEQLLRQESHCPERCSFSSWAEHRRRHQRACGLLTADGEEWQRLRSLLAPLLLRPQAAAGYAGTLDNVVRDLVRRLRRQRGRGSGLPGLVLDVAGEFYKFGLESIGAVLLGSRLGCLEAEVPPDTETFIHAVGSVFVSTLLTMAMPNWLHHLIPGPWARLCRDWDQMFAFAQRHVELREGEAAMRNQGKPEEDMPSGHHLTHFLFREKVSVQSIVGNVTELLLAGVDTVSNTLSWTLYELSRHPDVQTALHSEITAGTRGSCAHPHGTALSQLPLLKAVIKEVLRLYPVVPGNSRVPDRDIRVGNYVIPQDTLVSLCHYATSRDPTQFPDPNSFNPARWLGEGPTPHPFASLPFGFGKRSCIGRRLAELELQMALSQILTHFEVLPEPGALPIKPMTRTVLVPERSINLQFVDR
As to the kind of experiment: Activity of mouse CYP27B1 assessed as compound hydroxylation measured per mol of phospholipid after 3 mins by HPLC. As to conditions: 0.05 h. In kind it is ADME. In short, it runs like this:
(§1)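 Substrate was incorporated into phospholipid vesicles at 0.0025–0.07 mol/mol PL and incubated 3 min with 0.1 µM mouse CYP27B1. Product was quantified by HPLC. Km and kcat came from a Michaelis–Menten fit, given as mean ± standard error of the curve fit.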

Data set [2] concerns the target T1, 25-hydroxyvitamin D-1 alpha hydroxylase, mitochondrial. As to the kind of experiment: Ratio of Kcat to Km for mouse CYP27B1 measured per mol of phospholipid after 3 mins by HPLC. As to conditions: 0.05 h. Type of data set: ADME. The essentials:
as §1

Data set [3] can be described thus: Antiinflammatory activity in DBA/1 mouse splenocytes assessed as upregulation of LAIR1 level by measuring mean fluorescence intensity at 100 nM by flow cytometry (reference value: 766 +/- 22 au). Type of data set: functional, cell-based. As to conditions: Splenocyte. The essentials: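 Splenocytes from DBA/1 mice were cultured in EMEM with 9% charcoal-stripped FBS and treated overnight at 10^-7 M, with an ethanol vehicle control. Cells were stained with fluorochrome anti-CD4 and anti-LAIR1. LAIR1 mean fluorescence was read by multiparameter flow cytometry, gated on CD4 cells.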
Background: In flow cytometry, cells or beads pass a laser one at a time.

Data set [4] can be described thus: Growth inhibition of human SK-MEL-188 cells measured after 48 hrs by MTS/PMS assay. Type of data set: functional. As to conditions: SK-MEL-188, 48 h.
In data set [5] the target is T2, Vitamin D3 receptor (Homo sapiens) (UniProt P11473).
T2 sequence (whole entry): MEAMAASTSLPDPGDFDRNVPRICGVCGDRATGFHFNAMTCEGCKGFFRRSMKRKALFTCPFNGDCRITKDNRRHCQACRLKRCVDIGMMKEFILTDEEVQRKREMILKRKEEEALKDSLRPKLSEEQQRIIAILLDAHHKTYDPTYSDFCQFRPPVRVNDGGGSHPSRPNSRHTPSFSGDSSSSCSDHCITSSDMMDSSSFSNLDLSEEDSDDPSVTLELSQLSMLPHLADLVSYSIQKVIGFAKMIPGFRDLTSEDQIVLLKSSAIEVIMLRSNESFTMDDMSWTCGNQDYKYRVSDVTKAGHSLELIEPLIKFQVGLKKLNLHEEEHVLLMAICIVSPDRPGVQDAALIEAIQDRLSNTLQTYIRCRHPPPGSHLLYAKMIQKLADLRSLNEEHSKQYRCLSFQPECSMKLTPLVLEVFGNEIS
The data set is described as follows: Activation of VDR in human Caco2 cells expressing lentiviral VDRE-luciferase vector assessed as VDRE-mediated transcriptional activity up to 1000 nM measured after 24 hrs by luciferase transcriptional reporter assay. Type of data set: cell-based. As to conditions: Caco-2. The essentials: (§2)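 Cells carry a lentiviral VDRE-luciferase reporter and were selected for 1 week with an extra 1.0 µg/mL puromycin. Growth media: Caco-2 in DMEM with 10% FBS; HaCaT in the same with 5% FBS; Jurkat in RPMI 1640 with 10% FBS. Cells were plated in FBS-free medium for 24 h, then given serial concentrations (final DMSO 0.1%) for 24 h. ONE-Glo luminescence was read after 5 min at room temperature. Triplicates.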
On the technique in general: Reporter assays use an easily measured gene product as a stand-in for the process of interest.

Data set [6] addresses T2, Vitamin D3 receptor (Homo sapiens). As to the kind of experiment: Activation of VDR in human HaCaT cells expressing lentiviral VDRE-luciferase vector assessed as VDRE-mediated transcriptional activity up to 1000 nM measured after 24 hrs by luciferase transcriptional reporter assay. In kind it is cell-based. In short, it runs like this: as §2
Data set [7] shares this target. As to the kind of experiment: Activation of VDR in human Jurkat cells expressing lentiviral VDRE-luciferase vector assessed as VDRE-mediated transcriptional activity up to 1000 nM measured after 24 hrs by luciferase transcriptional reporter assay. Type of data set: cell-based. The essentials: as §2
The target in data set [8] is T3, Vitamin D3 receptor (Homo sapiens, UniProt P11473).
T3 sequence (P11473 whole entry): T2 sequence (whole entry)
The data set is described as follows: Activation of VDR in human HaCaT cells expressing lentiviral VDRE-luciferase vector assessed as VDRE-mediated transcriptional activity measured after 24 hrs by luciferase transcriptional reporter assay. Type of data set: cell-based.

The target in data set [9] is T3, Vitamin D3 receptor. The data set is described as follows: Activation of VDR in human Caco2 cells expressing lentiviral VDRE-luciferase vector assessed as VDRE-mediated transcriptional activity measured after 24 hrs by luciferase transcriptional reporter assay. In kind it is cell-based, Caco-2.
Data set [10] has as its target T3, Vitamin D3 receptor. The data set is described as follows: Activation of VDR in human Jurkat cells expressing lentiviral VDRE-luciferase vector assessed as VDRE-mediated transcriptional activity measured after 24 hrs by luciferase transcriptional reporter assay. Type of data set: cell-based.

For the compound `C=C1CC[C@H](O)C/C1=C/C=C1\CCC[C@@]2(C)[C@H]1CC[C@@H]2[C@@](C)(O)C[C@@H](O)CC(C)C`, the Km in [1] is recorded as 5.2 ×10⁻³ mol/mol. In addition, in data set [2], the Kcat/Km is 4731. Also, the Flu intensity in [3] was 1480 a.u. In [4], this compound returned an IC50 of 0.01 nM. The result in data set [5], in data set [6] and in [7] was inactive.
As for `C=C1/C(=C\C=C2/CCC[C@]3(C)[C@@H]([C@H](C)OCCC(C)(C)O)CC[C@@H]23)C[C@@H](O)C[C@@H]1O` [MAXACALCITOL], the EC50 in data set [8] is 160 nM; in [9], 144 nM; in data set [10], 0.855 nM. Besides, in data set [3], the Flu intensity turned out to be 1480 a.u.
As for `C=C1/C(=C\C=C2/CCC[C@@]3(C)[C@H]2CC[C@@H]3[C@@](C)(O)C[C@H](O)CC(C)C)C[C@@H](O)C[C@@H]1O`, the concentration for a half-maximal effect (EC50) in data set [8] is 117 nM; in data set [9], 172 nM; in data set [10], 30.6 nM. Besides, the Flu intensity in data set [3] is 1480 a.u. Besides, half-maximal inhibition in data set [4] (IC50) was put at 0.01 nM.
As to `C=C1CC[C@H](O)C/C1=C/C=C1\CCC[C@@]2(C)[C@H]1CC[C@@H]2[C@@](C)(O)C[C@H](O)CC(C)C`, in [1], the Km stood at 2.3 ×10⁻³ mol/mol. Further, the Kcat/Km in [2] is on record as 5087. Also, the figures for the EC50 in [8], in [9] and in data set [10] were 484 nM, 562 nM and 653 nM, respectively. Further, the Flu intensity in [3] is 1480 a.u. In addition, inhibition in data set [4] was half-maximal at 0.01 nM (IC50).
Turning to `C=C1/C(=C\C=C2/CCC[C@]3(C)[C@@H]([C@H](C)CCCC(C)(C)O)CC[C@@H]23)C[C@@H](O)C[C@@H]1O`, the Flu intensity in data set [3] worked out at 1360 a.u.
For `C=C1/C(=C\C=C2/CCC[C@@]3(C)[C@H]2CC[C@@H]3[C@@](C)(O)C[C@@H](O)CC(C)C)C[C@@H](O)C[C@@H]1O`, the EC50 in data set [8] came out at 175 nM; in data set [9], 241 nM; in [10], 203 nM. Moreover, the Flu intensity in data set [3] amounted to 1480 a.u. For the same compound, the half-maximal inhibitory concentration (IC50) in data set [4] is 0.01 nM.

As a reminder, the IC50 is the concentration at which inhibition is half-maximal. Higher therefore signals a need for much substance. As usually defined, the EC50 is the concentration that produces a half-maximal response.
